From PubChem BioAssay
SIAE inh: inhibitors of human sialic acid acetylesterase SIAE; actives 0.69% (n = 370,000); inhibition, % at 9.66 µM; AID 1053197; Q9HAT2; SIAE FP-Rh probe binding, fluorescence polarization;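 active means inhibition above a cutoff: mean of compounds within the control limits plus 3 SD of those, cut at about 17% in these data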;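 further: 0% = plate median of compound wells and 100% = probe without SIAE protein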
ABHD4 inh: inhibitors of mouse ABHD4 | purified mABHD4, FP-Rh probe fluorescence polarization | inhibition, % at 8.92 µM | actives 0.54% (n = 370,000) | AID 720543 | Q8VD66;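 active means inhibition exceeding the mean over every tested compound plus 3 SD, cut at about 30% in these data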;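 further: 0% = plate median of compound wells and 100% = S159A mutant with DMSO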
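Test system: mouse ABHD4 enzyme, wild type. Reagent: FP-Rh fluorescent activity-based probe, added after compound pre-incubation. Timing: pre-incubation 45 min, probe exposure 60 min, at 25 °C. Technique: FP readout, ex 525 nm / em 598 nm. Benchmarks: high control S159A mutant with DMSO, low control median of compound wells.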
rCAG RNA binder: molecules binding r(CAG) RNA repeats; r(CAG) RNA repeat, TO-PRO-1 dye displacement fluorescence; inhibition, % at 3 µM; actives 1.3% (n = 370,000);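 active means inhibition above the plate cutoff, the mean of all test compounds on that plate plus 3 SD, cut at about 35% in these data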;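 further: 0% = DMSO alone and 100% = 100 µM mitoxantrone as full dye displacement; higher means more dye released from RNA so lower well fluorescence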
HTRA1 inhibitor: HTRA1 (human) protease inhibition; recombinant HTRA1, FP-rhodamine activity-based probe, fluorescence polarization; inhibition, % at 5.96 µM; actives 0.5% (n = 340,000); in the data active means inhibition above about 36%;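 further: 0% = enzyme with DMSO and 100% = wells lacking enzyme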
Target sequence (Q92743 whole entry, looked up): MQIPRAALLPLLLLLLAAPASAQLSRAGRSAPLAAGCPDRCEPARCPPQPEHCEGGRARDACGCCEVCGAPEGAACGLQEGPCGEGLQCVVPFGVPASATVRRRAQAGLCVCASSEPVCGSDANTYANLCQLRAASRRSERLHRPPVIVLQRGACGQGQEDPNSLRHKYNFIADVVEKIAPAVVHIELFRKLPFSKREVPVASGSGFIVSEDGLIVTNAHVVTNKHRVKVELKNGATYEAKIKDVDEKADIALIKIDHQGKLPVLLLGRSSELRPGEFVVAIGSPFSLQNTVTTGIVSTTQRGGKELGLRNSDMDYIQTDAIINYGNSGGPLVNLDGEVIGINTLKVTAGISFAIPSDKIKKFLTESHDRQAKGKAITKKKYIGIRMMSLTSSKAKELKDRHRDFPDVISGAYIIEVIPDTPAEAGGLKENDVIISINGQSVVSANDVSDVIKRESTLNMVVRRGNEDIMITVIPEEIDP
TCR-CD3 inh: human TCR-CD3 binding inhibition. inhibition, % at 9.4 µM. TAMRA-labeled TCR probe fluorescence, biochemical. AID 651800. actives 0.37% (n = 360,000);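 further: recombinant mutant TCR 2C K166C tagged with TAMRA read by polarization; 0% = receptor in buffer alone and 100% = receptor with positive control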
HTRA1 conf: HTRA1 (human) inhibition, confirmation | shares compounds with HTRA1 inhibitor | recombinant HTRA1, FP-rhodamine activity-based probe, fluorescence polarization | inhibition, % at 5.96 µM | actives 66% (n = 1,600);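 active means mean inhibition over three repeats above a set limit taken from the earlier primary screen, cut at about 37% in these data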;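 further: 0% = HTRA1 with DMSO and 100% = wells lacking HTRA1; inhibitors block probe binding so polarization drops and inhibition rises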
BSA TAMRA ctr: BSA probe counter-screen for TCR-CD3 inhibitors | shares compounds with TCR-CD3 inh | AID 652035 | TAMRA-labeled BSA probe fluorescence counterscreen | actives 10% (n = 1,200) | inhibition, % at 9.4 µM; in the data active means inhibition above about 23%;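 further: 0% = buffer low control and 100% = reference high control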
TCR-CD3 inh conf: TCR-CD3 interaction inhibition, confirmation; shares compounds with TCR-CD3 inh; inhibition, % at 9.4 µM; actives 48% (n = 1,200); TAMRA-labeled TCR probe fluorescence binding assay
rCAG bind conf: r(CAG) RNA repeat binding, confirmation; inhibition, % at 3 µM; AID 652065; TO-PRO-1 dye displacement fluorescence; shares compounds with rCAG RNA binder; actives 70% (n = 4,300);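 active means inhibition above a per-plate cutoff, the mean inhibition of sample wells plus 3 SD, cut at about 35% in these data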;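 further: loss of TO-PRO-1 fluorescence as compound displaces dye from 1x1 AA loop RNA; 0% = DMSO only wells and 100% = 100 µM mitoxantrone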
dCAG dye counter: disrupts DNA CAG TO-PRO-1 complex, flagging rCAG hits. shares compounds with rCAG RNA binder. d(CAG) DNA oligo TO-PRO-1 dye displacement, fluorescence. inhibition, % at 3 µM. actives 94% (n = 4,300). AID 652068;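 active means inhibition above its plate's cutoff, the mean test-well inhibition plus 3 SD, cut at about 4.8% in these data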;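 further: 0% = DNA dye mix with DMSO and 100% = 100 µM mitoxantrone; hits displace the dye from DNA and so lower well fluorescence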
ABHD4 confirm: ABHD4 (mouse) inhibition, FP confirmation; actives 55% (n = 1,800); purified mABHD4, FP-Rh probe fluorescence polarization; shares compounds with ABHD4 inh; inhibition, % at 8.92 µM;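 active means mean inhibition across replicates above the hit cutoff set in the primary screen, cut at about 30% in these data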;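 further: 0% = wild-type ABHD4 with DMSO and 100% = catalytically dead S159A mutant with DMSO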
* = called active by the depositor; nt = no result given. Shown are actives, neighbours in structure and some others; about 2.5% of the full set was active somewhere. Unless noted, no stated cut-off is given here; in the data, active means inhibition above about 19%; inactive means the rest.

SMILES	SIAE inh	ABHD4 inh	rCAG RNA binder	HTRA1 inhibitor	TCR-CD3 inh	HTRA1 conf	rCAG bind conf	dCAG dye counter	ABHD4 confirm	others
CCC/C(=N\NC(=O)c1ccccc1C)c1ccccc1	5.7	-3.0	-0.3	-1.1	12.0	nt	nt	nt	nt
C/C(=N\Nc1nc2ccccc2s1)c1ccc2c(c1)OCO2	1.9	22.2	14.0	15.9	-10.4	nt	nt	nt	nt
O=Cc1cc(N=Nc2ccccc2Cl)ccc1O	9.5	29.9*	13.2	38.3*	4.9	54.1*	nt	nt	35.2*
Cc1oc2c(O)c(O)ccc2c(=O)c1-c1ccc(Cl)cc1	-0.6	41.3*	11.9	69.0*	13.2	91.3*	nt	nt	25.2
O=C1C(Cl)=C(NC(=O)c2ccccc2)C(=O)C(Cl)=C1NC(=O)c1ccccc1	3.2	63.8*	10.3	37.1*	-7.9	-2.5	nt	nt	70.8*
CC(=O)c1ccc(S(=O)(=O)Nc2ccc(C(=O)NCC(c3cccs3)N3CCOCC3)cc2)cc1 (stereo unspecified)	-3.7	-3.7	5.0	10.1	6.9	nt	nt	nt	nt
CCN(CC)c1ccc(N=Cc2ccc(N(CC)CC)cc2O)cc1	6.3	38.8*	6.9	65.2*	-2.1	5.6	nt	nt	19.3
CCCCCCCCCCOC(=O)Cn1c(COc2cccc(C)c2)[n+](C)c2ccccc21	2.4	32.5*	3.4	38.0*	1.6	33.4	nt	nt	38.5*
CCOc1ccc(C(=O)CN2CCN(S(=O)(=O)c3ccc(F)cc3)CC2)cc1	2.9	-6.1	-1.7	-6.5	-1.6	nt	nt	nt	nt
Nc1[nH]n(-c2ccccc2)c(=O)c1N=Nc1ccc2ncsc2c1	13.1	48.0*	18.6	36.3*	-5.6	26.1	nt	nt	65.1*
O=C1CCCCC1Nc1ccc([N+](=O)[O-])cc1 (stereo unspecified)	-3.9	1.7	2.1	4.7	5.6	nt	nt	nt	nt
CN(C)Cc1c(O)ccc2c(=O)c(-c3ccc(Cl)cc3)coc12	-4.2	2.3	3.0	3.1	9.8	nt	nt	nt	nt
C[C@H](c1ccccc1)N1C[C@H](COCc2ccccc2)Oc2cc(N3CC[C@H](O)C3)ccc2S1(=O)=O	2.8	-43.6	6.3	nt	-0.2	nt	nt	nt	nt
CN(C1=C(NC(=O)c2ccc(Cl)cc2)C(=O)c2ccccc2C1=O)c1ccccc1	1.4	55.8*	4.6	72.5*	-3.8	64.6*	nt	nt	71.4*
O=C(O)COc1ccccc1/C=N/Nc1ccc(S(=O)(=O)Nc2ccc(Cl)cc2)cc1[N+](=O)[O-]	10.7	62.7*	84.3*	53.9*	1.4	88.3*	90.9*	70.1*	78.9*
CN=c1scc(-c2ccccc2F)n1/N=C/c1ccc(O)c(O)c1O	15.6	48.5*	40.9*	71.5*	15.7	77.3*	56.2*	25.4*	59.9*
CCOC(=O)Cc1csc(NC(=O)NC2(C(F)(F)F)Oc3ccc(Cl)cc3O2)n1 (stereo unspecified)	-4.1	16.7	-0.1	15.9	8.7	nt	nt	nt	nt
CC(C)N=c1scc(-c2cccs2)n1/N=C/c1ccc(O)c(O)c1O	13.7	40.9*	46.2*	57.0*	7.1	65.5*	55.9*	30.6*	54.1*
N#C/C(=C/c1ccc(C(=O)O)cc1)C(=O)NCc1ccccc1	2.1	0.7	0.5	-2.7	0.9	nt	nt	nt	nt
CCOC(=O)N1CCN(S(=O)(=O)c2ccc(C(=O)N(CCN(C)C)c3nc4ccc(Cl)cc4s3)cc2)CC1	5.0	5.8	1.8	-1.5	-0.3	nt	nt	nt	nt
